Assay results: ChEMBL document CHEMBL1124672, “A minor modification of residue 1 in potent vasopressin antagonists dramatically reduces agonist activity” (J Med Chem, 1989)
Numbered stars: 1 amine (or outer) side, 2 acyl side, 3 side chain; on linkers, the order of the positions; unused ones are H or OH. Bridge positions count the residues as written; N and C are the ends. Square brackets hold non-standard residues; d marks the D form. Peptide text beside a SMILES is read from it. X1 = O=C(CC1(S[*:2])CCCCC1)[*:1]

Legend:
Rattus norvegicus = test: Effective dose of compound required to lower urine osmolality to 300 mOsm/kg H2O in rat; format: functional
How it was run: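 Hydropenic rat model. ED300 (µg/kg) is the dose reducing urine osmolality from hydropenic levels to plasma osmolality level, 300 mOsm/kg H2O.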

Canis familiaris [1] = test: Compound was tested for the maximum urine osmolality with a dose of 100 ug/kg compound in dog.; format: ADME, organism-based, Canis lupus familiaris; conditions: in vivo, 0.1 mg/kg
How it was run: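 Adult female mongrel dogs, lightly restrained supine, food withheld 18 h, water-loaded (tap water 5% body weight by gavage). 3% dextrose infused intravenously until Uosm below 70 mOsm/kg H2O, then matched to urine output. After 20 min baseline, indomethacin 2 mg/kg load + 3 mg/kg per h for 20 min, then single i.v. bolus 100 µg/kg or vehicle. Uosm by freezing point depression, every 10 min for 3 h; maximum Uosm, mean ±SE.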

[2] = Compound was evaluated for inhibition of vasopressin-stimulated adenylate cyclase in human medullary preparation
How it was run: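 Human renal medullary tissue; inhibition of vasopressin-stimulated adenylate cyclase, reported as inhibition constant Ki.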

Canis familiaris [3] = test: Compound was tested for the maximum urine osmolality with a dose of 100 ug/kg compound in dog; format: ADME, organism-based, Canis lupus familiaris; conditions: in vivo, 0.1 mg/kg
How it was run: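 Adult female mongrel dogs, fasted 18 h with water allowed, hydrated orally with tap water (5% body weight), bladder-catheterized. 3% dextrose iv to baseline water diuresis (Uosm <70 mOsm/kg H2O). Indomethacin 2 mg/kg load + 3 mg/kg per h. Single iv bolus of 100 µg/kg peptide or vehicle. Uosm by freezing point depression every 10 min for 3 h; maximum value, mean ±SE.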

[4] = test system: Vasopressin V2 receptor (Sus scrofa); test: Binding affinity of compound towards Vasopressin receptor by binding [3H]LVP to pig renal medullary preparation; conditions: Renal medulla

Row | Compound | ED300 (Rattus norvegicus) | Max Uosm (Canis familiaris [1]) | Ki [2] | Max Uosm (Canis familiaris [3]) | K Bind [4]
1 | CCOc1ccc(C[C@H]2NC(=O)CC3(CCC(C)CC3)SSC[C@@H](C(=O)N3CCC[C@H]3C(=O)N[C@@H](CCCN=C(N)N)C(N)=O)NC(=O)[C@H](CC(N)=O)NC(=O)[C@H](C(C)C)NC(=O)[C@H](Cc3ccccc3)NC2=O)cc1 (stereo in doubt; 2) | 0.045 mg/kg | – | – | – | –
2 | CCOc1ccc(C[C@H]2NC(=O)CC3(CCC(C)CC3)SSC[C@@H](C(=O)N3CCC[C@H]3C(=O)N[C@@H](CCCN=C(N)N)C(=O)NCC(N)=O)NC(=O)[C@H](CC(N)=O)NC(=O)[C@H](C(C)C)NC(=O)[C@H](Cc3ccccc3)NC2=O)cc1 (stereo partly specified) [listing 1 of 2 here] | – | 85 mOsmol kg-1 | 4.3 nM | – | –
3 | CCOc1ccc(C[C@H]2NC(=O)CC3(CCC(C)CC3)SSC[C@@H](C(=O)N3CCC[C@H]3C(=O)N[C@@H](CCCN=C(N)N)C(N)=O)NC(=O)[C@H](CC(N)=O)NC(=O)[C@H](C(C)C)NC(=O)[C@H](Cc3ccccc3)NC2=O)cc1 (stereo in doubt; 3) | 0.022 mg/kg | – | – | – | –
4 | CCOc1ccc(C[C@H]2NC(=O)CC3(CCC(C)CC3)SSC[C@@H](C(=O)N3CCC[C@H]3C(=O)N[C@@H](CCCNC(=N)N)C(N)=O)NC(=O)[C@H](CC(N)=O)NC(=O)[C@H](C(C)C)NC(=O)[C@H](Cc3ccccc3)NC2=O)cc1 (stereo in doubt; 2) | – | – | – | 91 mOsmol kg-1 | –
5 | CCOc1ccc(C[C@H]2NC(=O)CC3(CCCCC3)SSC[C@@H](C(=O)N3CCC[C@H]3C(=O)N[C@@H](CCCNC(=N)N)C(N)=O)NC(=O)[C@H](CC(N)=O)NC(=O)[C@H](C(C)C)NC(=O)[C@H](Cc3ccccc3)NC2=O)cc1 ([dY](Et)FVNCPR-NH2; linker N-5 via X1) | – | 1625 mOsmol kg-1 | 3.6 nM | – | –
6 | CCOc1ccc(C[C@H]2NC(=O)CC3(CCCCC3)SSC[C@@H](C(=O)N3CCC[C@H]3C(=O)N[C@@H](CCCN=C(N)N)C(N)=O)NC(=O)[C@H](CC(N)=O)NC(=O)[C@H](C(C)C)NC(=O)[C@H](Cc3ccccc3)NC2=O)cc1 ([dY](Et)FVNCPR-NH2; linker N-5 via X1) | 0.015 mg/kg | – | – | – | –
7 | CCOc1ccc(C[C@H]2NC(=O)CC3(CCCCC3)SSC[C@@H](C(=O)N3CCC[C@H]3C(=O)N[C@@H](CCCN=C(N)N)C(=O)NCC(N)=O)NC(=O)[C@H](CC(N)=O)NC(=O)[C@H](C(C)C)NC(=O)[C@H](Cc3ccccc3)NC2=O)cc1 ([dY](Et)FVNCPRG-NH2; linker N-5 via X1) [listing 1 of 2 here] | 0.011 mg/kg | – | – | – | –
8 | CCOc1ccc(C[C@@H]2NC(=O)CC3(CCC(C)CC3)SSC[C@H](C(=O)N[C@@H](CCCN=C(N)N)C(=O)N[C@@H](CCCN=C(N)N)C(N)=O)NC(=O)[C@H](CC(N)=O)NC(=O)[C@H](C(C)C)NC(=O)[C@H](Cc3ccccc3)NC2=O)cc1 (stereo partly specified) | 0.046 mg/kg | 103 mOsmol kg-1 | 3.9 nM | – | 4.2 nM
9 | CCOc1ccc(C[C@H]2NC(=O)CC3(CCCCC3)SSC[C@@H](C(=O)N3CCC[C@H]3C(=O)N[C@@H](CCCN=C(N)N)C(=O)NCC(N)=O)NC(=O)[C@H](CC(N)=O)NC(=O)[C@H](C(C)C)NC(=O)[C@H](Cc3ccccc3)NC2=O)cc1 ([dY](Et)FVNCPRG-NH2; linker N-5 via X1) [listing 2 of 2 here] | – | 1216 mOsmol kg-1 | 4.6 nM | – | –
10 | CCOc1ccc(C[C@H]2NC(=O)CC3(CCC(C)CC3)SSC[C@@H](C(=O)N3CCC[C@H]3C(=O)N[C@@H](CCCNC(=N)N)C(N)=O)NC(=O)[C@H](CC(N)=O)NC(=O)[C@H](C(C)C)NC(=O)[C@H](Cc3ccccc3)NC2=O)cc1 (stereo in doubt; 3) | – | 613 mOsmol kg-1 | – | – | –
11 | CCOc1ccc(C[C@@H]2NC(=O)CC3(CCCCC3)SSC[C@H](C(=O)N[C@@H](CCCN=C(N)N)C(=O)N[C@@H](CCCN=C(N)N)C(N)=O)NC(=O)[C@@H](CC(N)=O)NC(=O)[C@H](C(C)C)NC(=O)[C@@H](Cc3ccccc3)NC2=O)cc1 | 0.0135 mg/kg | 469 mOsmol kg-1 | 4.5 nM | – | 4.5 nM
12 | CCOc1ccc(C[C@H]2NC(=O)CC3(CCC(C)CC3)SSC[C@@H](C(=O)N3CCC[C@H]3C(=O)N[C@@H](CCCN=C(N)N)C(=O)NCC(N)=O)NC(=O)[C@H](CC(N)=O)NC(=O)[C@H](C(C)C)NC(=O)[C@H](Cc3ccccc3)NC2=O)cc1 (stereo partly specified) [listing 2 of 2 here] | 0.025 mg/kg | – | – | – | –
